The values below come from ChEMBL document CHEMBL1764957, “Inhibitors and promoters of tubulin polymerization: synthesis and biological evaluation of chalcones and related dienones as potential anticancer agents” (Bioorg Med Chem, 2011).

In general, IC50 refers to the concentration that inhibits the measured activity by half.

Assay [1] deals with T1, Tubulin (Sus scrofa) (UniProt P02554+P02550). The assay is described as follows: Inhibition of pig tubulin polymerization at 25 uM. Type of assay: protein assay. In a few lines: (§1)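 Kit assay with porcine tubulin, standard protocol, read by fluorescent reporter enhancement. Test substances were dissolved in DMSO and run at 5 and 25. Docetaxel (stabilizing control) and vincristine (destabilizing control) were diluted in PBS and used at 3. The experiment was run twice and mean values were reported.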

A short description of assay [2]: Cytotoxicity against human 8226/LR-5 cells after 72 hrs by fluorometric assay. The assay is classed as functional, cell-based. In a few lines: (§2)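 Fluorometric microculture cytotoxicity assay (FMCA). Cell suspensions (10,000–20,000 cells per mL) were exposed at 37 °C for 72 h to six concentrations from 0.016 to 50, added from DMSO stocks (at most 1% DMSO final). Cells were washed with PBS and given fluorescein diacetate (10 µg/mL). Fluorescence at 485/520 nm was read after 40 min. Survival index is relative to untreated wells. Duplicate wells, experiment repeated twice.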

For assay [3], the system named is CCRF-CEM. The assay is described as follows: Cytotoxicity against human CCRF-CEM cells after 72 hrs by fluorometric assay. The assay is classed as functional, cell-based. In a few lines: as §2
In assay [4] the test system is ACHN. The assay is described as follows: Cytotoxicity against human ACHN cells after 72 hrs by fluorometric assay. Type of assay: functional, cell-based. In a few lines: as §2
For assay [5], the system named is H69AR. The assay is described as follows: Cytotoxicity against human H69AR cells after 72 hrs by fluorometric assay. The assay is classed as functional, cell-based. In a few lines:
as §2

In assay [6] the test system is NCI-H69. The assay is described as follows: Cytotoxicity against human NCI-H69 cells after 72 hrs by fluorometric assay. Type of assay: functional, cell-based. Particulars: NCI-H69, 72 h. In a few lines:
as §2

Assay [7] in a line: Cytotoxicity against human 8226/DOX40 cells after 72 hrs by fluorometric assay. Type of assay: functional, cell-based. In a few lines: as §2
Assay [8] in a line: Cytotoxicity against human vincristine-resistant […] cells after 72 hrs by fluorometric assay. Type of assay: functional, cell-based. In a few lines:
as §2

Assay [9] is described as follows: Cytotoxicity against human CEM/VM1 cells after 72 hrs by fluorometric assay. The assay is classed as functional, cell-based. Particulars: CEM-VM1, 72 h. In a few lines: as §2
Assay [10] concerns RPMI-8226. The assay is described as follows: Cytotoxicity against human RPMI8226 cells after 72 hrs by fluorometric assay. Type of assay: functional, cell-based. Particulars: RPMI-8226, 72 h. In a few lines:
as §2

Assay [11] concerns U-937/GTB. The assay is described as follows: Cytotoxicity against human U937/GTB cells after 72 hrs by fluorometric assay. The assay is classed as functional, cell-based. In a few lines: as §2
Assay [12] has as its target T1, Tubulin (Sus scrofa). The assay is described as follows: Effect on pig tubulin polymerization assessed as microtubule stabilization at 25 uM. Type of assay: protein assay. In a few lines:
as §1

Assay [13] addresses T1, Tubulin (Sus scrofa). The assay is described as follows: Inhibition of pig tubulin polymerization at 3 uM. Type of assay: protein assay. In a few lines: as §1
In assay [14] the target is T1, Tubulin (Sus scrofa). The assay is described as follows: Effect on pig tubulin polymerization assessed as microtubule stabilization at 3 uM. The assay is classed as protein assay. In a few lines: as §1
[15] abbreviates: Homo sapiens, H69AR, 72 h, read-out: IC50.

SMILES strings stand for the structures. The source made the active and inactive calls. No cut-off for these calls is given here.

T1 sequence (P02550 whole entry, looked up): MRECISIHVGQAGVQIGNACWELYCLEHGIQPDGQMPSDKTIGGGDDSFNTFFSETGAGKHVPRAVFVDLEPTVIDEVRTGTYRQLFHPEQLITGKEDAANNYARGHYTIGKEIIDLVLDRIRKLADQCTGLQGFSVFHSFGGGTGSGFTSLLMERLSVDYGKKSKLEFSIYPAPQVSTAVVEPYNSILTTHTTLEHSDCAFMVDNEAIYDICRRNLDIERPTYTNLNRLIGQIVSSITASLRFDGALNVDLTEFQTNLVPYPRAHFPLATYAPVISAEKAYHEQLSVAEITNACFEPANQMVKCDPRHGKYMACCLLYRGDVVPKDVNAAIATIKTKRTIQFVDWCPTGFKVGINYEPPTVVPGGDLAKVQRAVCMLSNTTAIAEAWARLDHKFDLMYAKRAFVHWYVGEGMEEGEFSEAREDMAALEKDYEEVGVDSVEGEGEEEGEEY
T1 sequence (P02554 whole entry, looked up): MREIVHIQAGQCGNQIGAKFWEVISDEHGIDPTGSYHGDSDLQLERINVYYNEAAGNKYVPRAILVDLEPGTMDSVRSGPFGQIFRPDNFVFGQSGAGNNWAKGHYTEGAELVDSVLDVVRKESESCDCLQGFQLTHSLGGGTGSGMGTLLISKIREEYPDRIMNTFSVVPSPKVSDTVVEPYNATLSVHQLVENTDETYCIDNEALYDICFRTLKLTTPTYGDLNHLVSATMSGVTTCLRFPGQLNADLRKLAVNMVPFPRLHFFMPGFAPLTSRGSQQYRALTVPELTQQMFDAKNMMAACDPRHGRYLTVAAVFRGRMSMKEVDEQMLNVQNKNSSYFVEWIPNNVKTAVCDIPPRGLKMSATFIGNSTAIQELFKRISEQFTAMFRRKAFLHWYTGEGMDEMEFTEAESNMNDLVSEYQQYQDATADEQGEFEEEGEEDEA

On to `CCN(CC)c1ccc(/C=C/C(=O)c2cc(Cl)cc(Br)c2O)cc1`, for which the inhibition entry in assay [1] was “Active”. The IC50 was 9.4 µM in assay [2]; 14.8 µM in assay [3]; 164 µM in assay [4]; 24.5 µM in assay [5] (setting [15]); 5.2 µM in assay [6]; 9.7 µM in assay [7]. Moreover, the IC50 in [8] was found to be 8.8 µM; in assay [9], 14.5 µM; in assay [10], 29.4 µM; in assay [11], 9.3 µM.
On to `O=C(/C=C/C=C/c1cn(Cc2ccccc2)c2ccccc12)c1cc(Cl)cc(Br)c1O`, for which the IC50 in assay [2] was determined as 70 µM; in [3] it was 280 µM; in [4], 17 µM; in assay [5] (setting [15]), 48.5 µM; in [6], 11.1 µM; in [7], 42.3 µM. Further, the IC50 in [8] came to 54 µM; in [9], 89 µM; in assay [10], 119 µM; in [11] it was 49 µM. For the same compound, in assay [12], the outcome was Active.
Regarding `COc1ccc(/C=C/C(=O)c2cc(Cl)cc(Br)c2O)cc1`, in assay [1], the inhibition entry is “inactive”. In addition, the IC50 in assay [2] turned out to be 46 µM; in [3], 111 µM; in [4], 49.4 µM; in [5] (setting [15]) it was 42.6 µM; in [6], 16.4 µM; in assay [7], 16.9 µM. Further, the IC50 came out at 77 µM in [8], 45.8 µM in assay [9], 80 µM in [10] and 45 µM in assay [11].
For the compound `CC[C@]1(O)C[C@H]2CN(CCc3c([nH]c4ccccc34)[C@@](C(=O)OC)(c3cc4c(cc3OC)N(C=O)[C@H]3[C@@](O)(C(=O)OC)[C@H](OC(C)=O)[C@]5(CC)C=CCN6CC[C@]43[C@@H]65)C2)C1`, the inhibition entry in [13] is “Active”.
Turning to `CC(=O)O[C@@]12CO[C@@H]1C[C@H](O)[C@@]1(C)C(=O)[C@H](O)C3=C(C)[C@@H](OC(=O)[C@H](O)[C@@H](NC(=O)OC(C)(C)C)c4ccccc4)C[C@@](O)([C@@H](OC(=O)c4ccccc4)[C@H]21)C3(C)C`, the outcome in assay [14] was Active.
In the case of `O=C(/C=C(\O)c1cc(Cl)cc(Br)c1O)/C=C/c1ccccc1`, the inhibition entry in assay [1] is “inactive”. Further, the IC50 in assay [2] is 33.5 µM; in assay [3], 34.1 µM; in assay [4], 37.8 µM; in assay [5] (setting [15]), 25.5 µM; in [6], 9.4 µM; in [7], 19.1 µM. The IC50 was found to be 23.9 µM in assay [8], 24.1 µM in [9], 27.9 µM in [10] and 18.1 µM in assay [11].
As to `O=C(/C=C/C=C/c1ccccc1)c1cc(Cl)cc(Br)c1O`, the inhibition entry in assay [1] was “Active”. For the same compound, the IC50 in assay [2] was 23.4 µM; in assay [3] it was 129 µM; in [4], 93 µM; in assay [5] (h69ar), “Non-toxic”; in assay [6] it was 19.9 µM; in assay [7], 14.2 µM. In addition, the IC50 was 31.7 µM in assay [8], 48.6 µM in [9], 48.8 µM in assay [10] and 36.6 µM in assay [11].
For `O=C(/C=C/c1ccccc1)c1cc(Cl)cc(Br)c1O`, the inhibition result in assay [1] was “Active”. Also, the IC50 is 13.2 µM in assay [2]; 37.6 µM in [3]; 48.9 µM in [4]; 26.4 µM in assay [5] (setting [15]); 10.3 µM in assay [6]; 12.4 µM in [7]. Also, the IC50 is 24.2 µM in assay [8], 22.3 µM in assay [9], 18.7 µM in assay [10] and 20 µM in assay [11].
As for `O=C(/C=C/c1cccs1)c1cc(Cl)cc(Br)c1O`, the inhibition entry in [1] is “Active”. In addition, the IC50 in assay [2] turned out to be 23.3 µM; in [3], 152 µM; in assay [4], 44.2 µM; in assay [5] (setting [15]) it was 56.1 µM; in assay [6] it was 20 µM; in [7] it was 26.5 µM. The IC50 was 32.6 µM in assay [8], 48.9 µM in assay [9], 79 µM in [10] and 42.5 µM in [11].
For the compound `CCN(CC)c1ccc(/C=C/C(=O)c2cc(Br)cc(Br)c2O)cc1`, the inhibition entry in assay [1] is “Active”. Further, the IC50 in [2] came to 9.9 µM; in assay [3] it was 20.1 µM; in assay [4], 69 µM; in assay [5] (setting [15]), 38.8 µM; in [6], 7.1 µM; in assay [7], 7.7 µM. Also, the IC50 in [8] was found to be 9.6 µM; in assay [9], 13.1 µM; in [10] it was 26.1 µM; in assay [11], 8.2 µM.
Take `O=C(/C=C/c1ccc(C(F)(F)F)cc1)c1cc(Cl)cc(Br)c1O`: the inhibition entry in assay [1] is “inactive”. Besides, the IC50 is 22.3 µM in assay [2]; 15.4 µM in [3]; 49.4 µM in assay [4]; 33.2 µM in [5] (setting [15]); 11.5 µM in [6]; 22.5 µM in assay [7]. For the same compound, the IC50 turned out to be 24.4 µM in assay [8], 31.1 µM in [9], 20.8 µM in assay [10] and 14.9 µM in [11].
